Experimental data as given in ChEMBL document CHEMBL1139157, “2,5-Disubstituted pyridines: the discovery of a novel series of 5-HT2A ligands” (Bioorg Med Chem Lett, 2007).

Legend:
[1] = molecular target: 5-hydroxytryptamine receptor 2A (Homo sapiens, UniProt P28223); experiment: Displacement of [3H]ketanserin from human 5HT2A receptor expressed in CHO cells; assay type: cell-based
[2] = molecular target: T1, 5-hydroxytryptamine receptor 2C (Homo sapiens, UniProt P28335); experiment: Displacement of [3H][…] from human 5HT2C receptor expressed in CHO cells; assay type: cell-based
T1 sequence (P28335 whole entry): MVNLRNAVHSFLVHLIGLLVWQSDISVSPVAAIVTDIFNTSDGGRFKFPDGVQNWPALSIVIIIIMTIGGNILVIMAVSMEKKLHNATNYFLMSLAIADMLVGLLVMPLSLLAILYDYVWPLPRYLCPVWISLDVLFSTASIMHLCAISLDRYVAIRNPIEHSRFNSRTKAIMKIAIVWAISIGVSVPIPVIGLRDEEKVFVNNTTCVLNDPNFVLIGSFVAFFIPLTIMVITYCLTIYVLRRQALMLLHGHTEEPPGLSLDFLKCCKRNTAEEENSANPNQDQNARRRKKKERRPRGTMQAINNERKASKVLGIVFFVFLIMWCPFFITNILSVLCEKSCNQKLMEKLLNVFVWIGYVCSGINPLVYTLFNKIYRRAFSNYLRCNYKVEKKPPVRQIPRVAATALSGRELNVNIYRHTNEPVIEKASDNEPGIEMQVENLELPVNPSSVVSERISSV

D(2) dopamine receptor = D(2) dopamine receptor (Homo sapiens, UniProt P14416); experiment: Displacement of [3H]spiperone from human dopamine D2 receptor expressed in CHO cells; assay type: cell-based
D(2) dopamine receptor, sequence (P14416 whole entry): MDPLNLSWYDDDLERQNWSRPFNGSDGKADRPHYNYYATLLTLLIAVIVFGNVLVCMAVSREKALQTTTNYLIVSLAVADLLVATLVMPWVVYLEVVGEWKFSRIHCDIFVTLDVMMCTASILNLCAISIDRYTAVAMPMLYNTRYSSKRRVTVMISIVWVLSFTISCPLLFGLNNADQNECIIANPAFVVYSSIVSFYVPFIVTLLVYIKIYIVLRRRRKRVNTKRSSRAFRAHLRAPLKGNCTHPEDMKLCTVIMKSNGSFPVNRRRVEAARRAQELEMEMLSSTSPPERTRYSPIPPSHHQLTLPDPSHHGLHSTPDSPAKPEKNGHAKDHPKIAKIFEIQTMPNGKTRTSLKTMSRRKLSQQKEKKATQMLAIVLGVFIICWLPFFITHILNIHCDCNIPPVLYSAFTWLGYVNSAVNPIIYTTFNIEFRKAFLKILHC

[3] = molecular target: Serotonin 2 receptors; 5-HT2a & 5-HT2c (Homo sapiens) (UniProt P28223+P28335); experiment: Selectivity for human 5HT2A receptor over human 5HT2C receptor
Serotonin 2 receptors; 5-HT2a & 5-HT2c (Homo sapiens), sequence (P28223 whole entry, looked up, one chain of several): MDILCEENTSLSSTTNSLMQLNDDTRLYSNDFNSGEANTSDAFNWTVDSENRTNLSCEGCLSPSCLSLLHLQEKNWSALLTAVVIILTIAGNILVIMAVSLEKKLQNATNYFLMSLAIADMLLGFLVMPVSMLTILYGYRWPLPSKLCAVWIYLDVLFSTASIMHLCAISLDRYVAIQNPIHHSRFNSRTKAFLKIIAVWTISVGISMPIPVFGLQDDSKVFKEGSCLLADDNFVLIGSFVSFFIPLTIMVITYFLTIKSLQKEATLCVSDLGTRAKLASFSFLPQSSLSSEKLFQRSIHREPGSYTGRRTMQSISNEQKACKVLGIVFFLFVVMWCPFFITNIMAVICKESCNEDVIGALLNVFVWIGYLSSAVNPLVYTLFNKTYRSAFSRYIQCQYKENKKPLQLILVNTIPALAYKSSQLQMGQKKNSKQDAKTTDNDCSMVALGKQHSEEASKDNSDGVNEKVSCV

[4] = molecular target: Voltage-gated inwardly rectifying potassium channel KCNH2 (Homo sapiens, UniProt Q12809); experiment: Displacement of [3H]dofetilide from hERG expressed in HEK cells; assay type: cell-based, HEK293
Voltage-gated inwardly rectifying potassium channel KCNH2, sequence (Q12809 whole entry): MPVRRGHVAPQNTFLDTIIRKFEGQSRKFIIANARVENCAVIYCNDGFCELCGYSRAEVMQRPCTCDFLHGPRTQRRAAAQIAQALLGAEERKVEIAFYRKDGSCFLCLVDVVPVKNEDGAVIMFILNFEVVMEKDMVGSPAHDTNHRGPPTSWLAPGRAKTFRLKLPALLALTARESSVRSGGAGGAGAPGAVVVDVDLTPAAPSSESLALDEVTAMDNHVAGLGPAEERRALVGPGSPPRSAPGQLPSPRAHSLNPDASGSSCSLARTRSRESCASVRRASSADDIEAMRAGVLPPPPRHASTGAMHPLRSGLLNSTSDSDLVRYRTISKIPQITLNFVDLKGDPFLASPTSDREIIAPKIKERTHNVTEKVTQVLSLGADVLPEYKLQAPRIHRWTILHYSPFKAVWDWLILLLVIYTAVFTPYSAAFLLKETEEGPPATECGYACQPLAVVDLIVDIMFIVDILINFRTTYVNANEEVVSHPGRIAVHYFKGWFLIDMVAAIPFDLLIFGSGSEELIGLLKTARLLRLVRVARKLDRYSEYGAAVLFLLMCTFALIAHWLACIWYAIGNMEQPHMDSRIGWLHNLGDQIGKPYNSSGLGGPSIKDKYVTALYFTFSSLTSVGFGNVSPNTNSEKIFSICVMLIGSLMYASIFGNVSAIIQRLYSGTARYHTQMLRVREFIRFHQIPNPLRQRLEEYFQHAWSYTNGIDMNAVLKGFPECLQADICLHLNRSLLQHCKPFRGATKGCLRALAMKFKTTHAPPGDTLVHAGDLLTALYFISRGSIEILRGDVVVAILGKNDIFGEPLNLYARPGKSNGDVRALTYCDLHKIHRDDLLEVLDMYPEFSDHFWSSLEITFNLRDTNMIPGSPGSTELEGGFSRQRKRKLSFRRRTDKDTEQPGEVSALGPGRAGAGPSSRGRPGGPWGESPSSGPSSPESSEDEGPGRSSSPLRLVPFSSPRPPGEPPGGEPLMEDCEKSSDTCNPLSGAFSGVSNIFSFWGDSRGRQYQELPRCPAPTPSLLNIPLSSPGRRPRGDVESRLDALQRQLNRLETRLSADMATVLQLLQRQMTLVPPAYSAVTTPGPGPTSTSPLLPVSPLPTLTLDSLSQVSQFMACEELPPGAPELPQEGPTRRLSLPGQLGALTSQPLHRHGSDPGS

Rattus norvegicus = experiment: Receptor occupancy ex vivo by displacement of tritiated radioligand from 5HT2A receptor in rat at 5 mg/kg, po; assay type: functional
Summary of the method: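 Rats dosed 5 mg/kg po; [3H] selective 5-HT2A radioligand (6 lCi) given by tail vein injection. Read at 1 h. Occupancy (%) = 100 − [100·(compound counts/vehicle counts)], with vehicle counts taken as total binding.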

[5] = Drug level in rat plasma at 5 mg/kg, po after 1 hr; assay type: ADME, organism-based; design: dose 5 mg/kg, route oral
Summary of the method: (§1)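 Rats given 5 mg/kg po, with a radiolabeled selective 5-HT2A ligand co-administered; drug concentrations in plasma and brain measured at 1 h after dosing.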

[6] = Drug level in rat brain at 5 mg/kg, po after 1 hr; assay type: ADME, organism-based; design: dose 5 mg/kg, route oral; conditions: read-out: Drug uptake; summary of the method: as §1

5-hydroxytryptamine receptor 2A, sequence (P28223 whole entry): as the sequence (P28223 whole entry, looked up, one chain of several) above

| Compound | Ki [1] | Ki [2] | Ki (D(2) dopamine receptor) | Ratio Ki [3] | Ki (D(2) dopamine receptor; cho) | concentration at 1 h [5] | concentration at 1 h [6] | Ki [4] | Activity (Rattus norvegicus) |
| --- | --- | --- | --- | --- | --- | --- | --- | --- | --- |
| O=S(=O)(c1ccc(F)cc1)c1ccc(CCc2ccc(F)cc2)nc1 | 23 nM | 2700 nM | > 1000 nM |  |  |  |  |  |  |
| N#Cc1cc(F)ccc1/C=C/c1ccc(S(=O)(=O)c2ccccc2F)cn1 | 9.9 nM | 19 nM | > 2000 nM | 2.1 |  |  |  | 1500 nM |  |
| [O-][S+](c1ccccc1)c1ccc(/C=C/c2ccc(F)cc2F)nc1 (single isomer, unassigned; form 2) [listing 1 of 2 here] |  |  |  | 36 |  |  |  |  |  |
| [O-][S+](c1ccccc1)c1ccc(/C=C/c2ccc(F)cc2F)nc1 (stereo in doubt; 30) [listing 1 of 2 here] | 0.79 nM | 30 nM |  |  | > 2000 nM | 230 nM | 1070 nM | 2800 nM | 90% |
| O=S(=O)(c1ccc(/C=C/c2ccc(F)cc2O)nc1)c1ccccc1F | 0.19 nM | 580 nM | > 2000 nM | 3000 |  |  |  | 2100 nM |  |
| [O-][S+](c1ccccc1)c1ccc(/C=C/c2ccc(F)cc2F)nc1 (single isomer, unassigned; form 1) [listing 1 of 2 here] | 30 nM | 2400 nM |  |  | > 2000 nM |  |  | 4200 nM |  |
| [O-][S+](c1ccccc1)c1ccc(/C=C/c2ccc(F)cc2F)nc1 (stereo in doubt; 30) [listing 2 of 2 here] |  |  |  | 38 |  |  |  |  |  |
| [O-][S+](c1ccccc1)c1ccc(/C=C/c2ccc(F)cc2F)nc1 (single isomer, unassigned; form 2) [listing 2 of 2 here] | 0.7 nM | 25 nM | > 2000 nM |  |  |  |  | 6500 nM |  |
| COc1cc(F)ccc1/C=C/c1ccc(S(=O)(=O)c2ccccc2F)cn1 | 65 nM |  | > 2000 nM |  |  |  |  |  |  |
| [O-][S+](c1ccccc1)c1ccc(/C=C/c2ccc(F)cc2F)nc1 (single isomer, unassigned; form 1) [listing 2 of 2 here] |  |  |  | 80 |  |  |  |  |  |
| O=S(=O)(c1ccc(F)cc1)c1ccc(CCc2ccc(F)cc2)cn1 | 19 nM | > 4000 nM | > 1000 nM | > 210 |  |  |  | 6900 nM |  |
| O=S(=O)(c1ccc(/C=C/c2ccc(F)cc2Cl)nc1)c1ccccc1F | 1.8 nM | 64 nM | > 2000 nM | 36 |  |  |  | 4800 nM |  |
| O=S(=O)(c1ccc(F)cc1)C1(F)CCN(CCc2ccc(F)cc2F)CC1 |  |  |  | 460 |  |  |  | 5600 nM |  |
| [O-][S+](c1ccc(/C=C/c2ccc(F)cc2F)nc1)c1ccccc1F (configuration not stated) | 3.5 nM | 43 nM | > 2000 nM |  |  |  |  |  |  |
| O=S(=O)(c1ccc(/C=C/c2ccc(F)cc2F)nc1)c1ccccc1F | 2.6 nM | 410 nM | > 1000 nM | 160 |  |  |  | > 9000 nM |  |

Continued, in another order:

| Ki [1] | Ki [2] | Ki (D(2) dopamine receptor) | Ratio Ki [3] | Ki (D(2) dopamine receptor; cho) | concentration at 1 h [5] | concentration at 1 h [6] | Compound | Ki [4] | Activity (Rattus norvegicus) |
| --- | --- | --- | --- | --- | --- | --- | --- | --- | --- |
| 4.6 nM | 160 nM | > 2000 nM | 35 |  |  |  | [O-][S+](c1ccc(/C=C/c2ccc(F)cc2)nc1)c1ccccc1F (configuration not stated) | 2900 nM |  |
| 17 nM | > 4000 nM | > 1000 nM |  |  |  |  | O=S(=O)(c1ccc(F)cc1)c1ccc(/C=C/c2ccc(F)cc2)nc1 |  |  |
| 7.4 nM | > 4000 nM | > 1000 nM | > 540 |  |  |  | O=S(=O)(c1ccccc1)c1ccc(/C=C/c2ccc(F)cc2)nc1 | > 9000 nM |  |
| 28 nM | > 4000 nM | > 1000 nM | > 140 |  |  |  | O=S(=O)(c1ccc(F)cc1)c1ccc(/C=C/c2ccc(F)cc2)cn1 | 3300 nM |  |
| 9.6 nM | > 4000 nM | > 1000 nM | > 420 |  |  |  | O=S(=O)(c1ccc(/C=C/c2ccc(F)cc2)nc1)c1cccc(F)c1 | > 9000 nM |  |
| 3.6 nM | 810 nM | > 2000 nM | 220 |  |  |  | O=S(=O)(c1ccc(/C=C/c2ccccc2O)nc1)c1ccccc1F | 1400 nM |  |
| 2.6 nM | > 4000 nM | > 2000 nM | > 1500 |  |  |  | O=S(=O)(c1ccc(/C=C/c2ccccc2F)nc1)c1ccccc1F | > 9000 nM |  |
| 5.4 nM | > 4000 nM | > 1000 nM | > 740 |  |  |  | O=S(=O)(c1ccc(/C=C/c2ccc(F)cc2)nc1)c1ccccc1F | > 9000 nM |  |
| 0.86 nM | > 4000 nM | > 2000 nM |  |  | 80 nM | 180 nM | O=S(=O)(c1ccccc1)c1ccc(/C=C/c2ccc(F)cc2F)nc1 |  | 45% |
| 150 nM | > 4000 nM | > 2000 nM | > 27 |  |  |  | O=S(=O)(c1ccc(/C=C/c2cccc(F)c2)nc1)c1ccccc1F | > 9000 nM |  |
| 790 nM | > 4000 nM | > 2000 nM | > 5 |  |  |  | O=S(=O)(c1ccc(/C=C/c2ccncc2)nc1)c1ccccc1F | 4200 nM |  |
| 8.2 nM | 220 nM | > 2000 nM | 27 |  |  |  | Cc1cc(F)ccc1/C=C/c1ccc(S(=O)(=O)c2ccccc2F)cn1 | 5000 nM |  |
| 7.7 nM | 200 nM | > 2000 nM | 26 |  |  |  | [O-][S+](c1ccccc1)c1ccc(/C=C/c2ccc(F)cc2)nc1 (configuration not stated) | 3900 nM |  |
